Source: ChEMBL document CHEMBL2321654, “Design, modification and 3D QSAR studies of novel naphthalin-containing pyrazoline derivatives with/without thiourea skeleton as anticancer agents” (Bioorg Med Chem, 2013)
Active and inactive are the calls of the source. The calls are words filed in the database; no cut-off is given here.

How the values were obtained:
MCF7 = test: Antiproliferative activity against human MCF7 cells after 24 hrs by MTT assay; assay type: functional; conditions: MCF7, 24 h
Procedure, shortened: (§1)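 MCF-7 and A549 cells grown in DMEM/10% FBS, 5% CO2, 37 °C; seeded at 1000 cells/well and left 24 h to reattach. Compound stocks 20 mM in DMSO, diluted in medium; 3-fold serial dilutions gave final […]. Exposure 24 h at 37 °C, then MTT read-out at 590 nm. GI50 calculated from absorbance.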

A549 = test: Antiproliferative activity against human A549 cells after 24 hrs by MTT assay; assay type: functional; conditions: A549, 24 h; procedure, shortened: as §1
[1] = target: T1, Epidermal growth factor receptor (Homo sapiens, UniProt P00533); test: Inhibition of recombinant EGFR cytoplasmic domain (645 to 1186) (unknown origin) autophosphorylation after 1 hr
[2] = target: Receptor tyrosine-protein kinase erbB-2 (Homo sapiens, UniProt P04626); test: Inhibition of human recombinant HER-2 cytoplasmic domain (676 to 1245) autophosphorylation after 1 hr
Procedure, shortened: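 His6-tagged HER-2 expressed in Sf-9 cells (3-day infection), purified by Ni-NTA at 4 °C. Enzyme (12.5 ng) preincubated with compound 10 min at room temperature, then 0.1 mM ATP-50 mM MgCl2 with MnCl2, Na3VO4 and DTT buffer added for 1 h. Autophosphorylation read by europium anti-phosphotyrosine DELFIA time-resolved fluorescence (ex 340/em 615 nm). Controls with and without ATP-MgCl2; triplicate.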

[3] = target: Receptor tyrosine-protein kinase erbB-3 (Homo sapiens, UniProt P21860); test: Inhibition of human recombinant HER-3 cytoplasmic domain (665 to 1339) autophosphorylation after 1 hr
Procedure, shortened: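 HER-3 cytoplasmic domain (aa 665–1339) from 1.8 Kb human cDNA. Assayed by the same DELFIA autophosphorylation procedure as EGFR/HER-2: compound preincubated with enzyme, ATP-MgCl2 for 1 h, europium anti-phosphotyrosine time-resolved fluorescence read-out.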

Focal adhesion kinase 1 = Focal adhesion kinase 1 (Homo sapiens, UniProt Q05397); test: Inhibition of human-recombinant full-length FAK after 4 hrs by kinase-Glo-luminescence assay
Procedure, shortened: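 Full-length recombinant human FAK incubated with ATP and substrate in kinase buffer, with or without compound, for 4 h at room temperature. Final drug concentrations 100, 30, 10 and 3 µg/mL. Remaining ATP measured by Kinase-Glo luminescence.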

[4] = target: Vascular endothelial growth factor receptor 2 (Homo sapiens, UniProt P35968); test: Inhibition of VEGFR-2 (unknown origin) using gastrin as substrate after 1 hr by fluorescence assay
Procedure, shortened: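 Phosphorylated or nonphosphorylated VEGFR-2 kinase domain, 5 nM, incubated with compound (10-point titration, 4 to 0.1 µM) and 1 µM gastrin substrate in Tris-HCl pH 7.5 with MgCl2, NaCl, EGTA, DTT, orthovanadate and BSA, 30 min at 25 °C. ATP then added to 11.8 µM final for 60 min at room temperature. Eu-anti-phosphotyrosine time-resolved fluorescence read at 665 nm; triplicate.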

[5] = target: T1, Epidermal growth factor receptor; conditions: A549, 0.02 to 0.32 uM
[6] = target: T1, Epidermal growth factor receptor; conditions: A549, 0.02 to 0.32 uM; remark: listed apart in the source

Vascular endothelial growth factor receptor 2, sequence (P35968 whole entry, the tested form may be a part): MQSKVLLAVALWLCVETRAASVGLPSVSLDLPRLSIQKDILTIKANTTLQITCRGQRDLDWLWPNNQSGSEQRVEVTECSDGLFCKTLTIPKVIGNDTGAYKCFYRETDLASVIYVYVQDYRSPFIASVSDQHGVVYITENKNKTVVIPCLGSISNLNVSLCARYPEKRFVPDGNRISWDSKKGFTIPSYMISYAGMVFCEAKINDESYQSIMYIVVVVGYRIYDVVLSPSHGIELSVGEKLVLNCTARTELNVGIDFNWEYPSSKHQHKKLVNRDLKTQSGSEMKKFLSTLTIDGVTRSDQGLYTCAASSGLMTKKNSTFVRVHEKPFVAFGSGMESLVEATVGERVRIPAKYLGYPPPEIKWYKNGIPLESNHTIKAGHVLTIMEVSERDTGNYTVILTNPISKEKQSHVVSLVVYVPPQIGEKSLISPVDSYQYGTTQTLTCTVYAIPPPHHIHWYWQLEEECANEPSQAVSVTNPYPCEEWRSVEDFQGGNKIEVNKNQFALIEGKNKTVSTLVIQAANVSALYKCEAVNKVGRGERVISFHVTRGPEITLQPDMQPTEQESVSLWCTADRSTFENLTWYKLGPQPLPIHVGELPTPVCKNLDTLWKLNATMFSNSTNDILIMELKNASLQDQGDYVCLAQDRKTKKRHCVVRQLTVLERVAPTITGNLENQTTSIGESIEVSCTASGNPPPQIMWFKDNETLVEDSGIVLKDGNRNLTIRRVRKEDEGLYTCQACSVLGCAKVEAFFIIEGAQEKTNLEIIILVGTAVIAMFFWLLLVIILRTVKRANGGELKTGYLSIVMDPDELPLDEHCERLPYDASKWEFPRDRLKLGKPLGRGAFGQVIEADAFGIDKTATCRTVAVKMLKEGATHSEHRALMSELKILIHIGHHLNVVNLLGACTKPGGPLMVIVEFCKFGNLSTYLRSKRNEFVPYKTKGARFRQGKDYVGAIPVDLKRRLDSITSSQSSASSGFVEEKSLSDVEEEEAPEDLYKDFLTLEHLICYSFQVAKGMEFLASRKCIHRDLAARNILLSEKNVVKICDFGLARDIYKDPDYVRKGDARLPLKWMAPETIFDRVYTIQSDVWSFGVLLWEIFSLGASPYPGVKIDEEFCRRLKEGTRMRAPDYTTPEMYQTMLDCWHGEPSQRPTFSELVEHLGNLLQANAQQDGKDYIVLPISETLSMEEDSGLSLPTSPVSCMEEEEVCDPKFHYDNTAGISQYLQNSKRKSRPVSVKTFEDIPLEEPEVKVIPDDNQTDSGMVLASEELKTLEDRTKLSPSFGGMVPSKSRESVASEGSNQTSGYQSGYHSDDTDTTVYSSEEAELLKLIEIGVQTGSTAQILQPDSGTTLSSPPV
Receptor tyrosine-protein kinase erbB-2, sequence (P04626 whole entry, the tested form may be a part): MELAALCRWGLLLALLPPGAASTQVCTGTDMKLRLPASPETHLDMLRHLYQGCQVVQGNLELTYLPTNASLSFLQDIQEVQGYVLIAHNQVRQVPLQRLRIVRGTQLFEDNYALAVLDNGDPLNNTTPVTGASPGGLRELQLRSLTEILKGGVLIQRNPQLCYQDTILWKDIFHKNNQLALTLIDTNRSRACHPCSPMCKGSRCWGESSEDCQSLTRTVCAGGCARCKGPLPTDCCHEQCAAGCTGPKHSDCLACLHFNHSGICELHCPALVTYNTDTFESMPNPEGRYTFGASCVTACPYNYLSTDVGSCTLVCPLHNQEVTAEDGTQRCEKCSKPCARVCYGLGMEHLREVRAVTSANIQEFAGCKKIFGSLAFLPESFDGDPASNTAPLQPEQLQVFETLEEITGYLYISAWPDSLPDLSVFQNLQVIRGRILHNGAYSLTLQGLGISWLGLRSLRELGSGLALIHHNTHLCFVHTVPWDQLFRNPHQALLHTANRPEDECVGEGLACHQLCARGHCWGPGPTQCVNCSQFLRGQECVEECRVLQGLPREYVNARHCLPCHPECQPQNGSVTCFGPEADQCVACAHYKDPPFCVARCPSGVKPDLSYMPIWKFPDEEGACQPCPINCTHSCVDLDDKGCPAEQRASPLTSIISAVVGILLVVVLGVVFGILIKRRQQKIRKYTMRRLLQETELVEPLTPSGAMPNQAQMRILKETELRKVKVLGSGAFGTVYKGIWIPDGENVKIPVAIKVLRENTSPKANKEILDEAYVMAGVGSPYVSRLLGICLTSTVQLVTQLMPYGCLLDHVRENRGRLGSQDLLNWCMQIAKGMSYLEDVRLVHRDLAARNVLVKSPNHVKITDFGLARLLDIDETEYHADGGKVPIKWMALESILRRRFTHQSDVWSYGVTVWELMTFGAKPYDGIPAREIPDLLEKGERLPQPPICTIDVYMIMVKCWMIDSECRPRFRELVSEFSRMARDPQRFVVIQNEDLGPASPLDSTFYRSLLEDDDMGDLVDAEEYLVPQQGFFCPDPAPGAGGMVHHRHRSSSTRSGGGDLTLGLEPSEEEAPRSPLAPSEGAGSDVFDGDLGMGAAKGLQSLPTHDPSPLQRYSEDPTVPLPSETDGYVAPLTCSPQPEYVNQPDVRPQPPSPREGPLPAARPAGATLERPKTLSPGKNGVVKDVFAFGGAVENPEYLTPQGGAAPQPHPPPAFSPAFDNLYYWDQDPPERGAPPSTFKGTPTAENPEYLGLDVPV
Receptor tyrosine-protein kinase erbB-3, sequence (P21860 whole entry, the tested form may be a part): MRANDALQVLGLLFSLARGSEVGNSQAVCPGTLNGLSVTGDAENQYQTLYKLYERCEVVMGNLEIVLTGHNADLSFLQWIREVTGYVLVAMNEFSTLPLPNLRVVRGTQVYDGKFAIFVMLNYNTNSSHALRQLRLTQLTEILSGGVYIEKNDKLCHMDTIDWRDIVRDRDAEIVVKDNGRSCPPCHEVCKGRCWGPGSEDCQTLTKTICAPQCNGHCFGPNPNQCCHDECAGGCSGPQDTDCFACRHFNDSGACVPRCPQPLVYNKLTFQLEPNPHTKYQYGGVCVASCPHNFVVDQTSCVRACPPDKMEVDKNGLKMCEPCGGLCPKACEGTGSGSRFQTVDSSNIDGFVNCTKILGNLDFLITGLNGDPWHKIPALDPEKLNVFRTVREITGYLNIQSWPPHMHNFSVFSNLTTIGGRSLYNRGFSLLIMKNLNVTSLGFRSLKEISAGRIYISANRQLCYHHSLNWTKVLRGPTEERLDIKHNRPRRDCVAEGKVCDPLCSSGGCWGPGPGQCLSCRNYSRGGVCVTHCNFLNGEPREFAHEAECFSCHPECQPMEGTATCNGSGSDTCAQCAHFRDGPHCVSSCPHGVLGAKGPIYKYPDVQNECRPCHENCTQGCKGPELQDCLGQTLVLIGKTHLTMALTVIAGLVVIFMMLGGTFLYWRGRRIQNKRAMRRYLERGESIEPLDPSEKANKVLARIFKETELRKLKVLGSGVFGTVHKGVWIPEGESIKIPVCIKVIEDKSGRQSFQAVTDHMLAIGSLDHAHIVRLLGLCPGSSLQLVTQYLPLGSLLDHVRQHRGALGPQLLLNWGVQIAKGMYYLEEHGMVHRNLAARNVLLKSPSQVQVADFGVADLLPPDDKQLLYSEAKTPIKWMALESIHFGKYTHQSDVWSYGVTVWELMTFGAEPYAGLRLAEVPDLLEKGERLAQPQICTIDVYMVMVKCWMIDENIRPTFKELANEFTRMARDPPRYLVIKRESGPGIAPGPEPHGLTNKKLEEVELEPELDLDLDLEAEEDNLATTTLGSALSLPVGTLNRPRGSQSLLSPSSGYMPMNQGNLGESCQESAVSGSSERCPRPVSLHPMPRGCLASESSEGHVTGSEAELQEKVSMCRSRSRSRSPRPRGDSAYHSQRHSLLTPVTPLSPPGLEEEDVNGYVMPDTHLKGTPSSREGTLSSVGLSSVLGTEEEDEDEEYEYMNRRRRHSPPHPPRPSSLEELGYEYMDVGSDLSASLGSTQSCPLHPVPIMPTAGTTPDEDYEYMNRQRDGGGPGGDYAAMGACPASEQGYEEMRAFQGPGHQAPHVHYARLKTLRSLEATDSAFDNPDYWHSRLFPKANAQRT
Focal adhesion kinase 1, sequence (Q05397 whole entry): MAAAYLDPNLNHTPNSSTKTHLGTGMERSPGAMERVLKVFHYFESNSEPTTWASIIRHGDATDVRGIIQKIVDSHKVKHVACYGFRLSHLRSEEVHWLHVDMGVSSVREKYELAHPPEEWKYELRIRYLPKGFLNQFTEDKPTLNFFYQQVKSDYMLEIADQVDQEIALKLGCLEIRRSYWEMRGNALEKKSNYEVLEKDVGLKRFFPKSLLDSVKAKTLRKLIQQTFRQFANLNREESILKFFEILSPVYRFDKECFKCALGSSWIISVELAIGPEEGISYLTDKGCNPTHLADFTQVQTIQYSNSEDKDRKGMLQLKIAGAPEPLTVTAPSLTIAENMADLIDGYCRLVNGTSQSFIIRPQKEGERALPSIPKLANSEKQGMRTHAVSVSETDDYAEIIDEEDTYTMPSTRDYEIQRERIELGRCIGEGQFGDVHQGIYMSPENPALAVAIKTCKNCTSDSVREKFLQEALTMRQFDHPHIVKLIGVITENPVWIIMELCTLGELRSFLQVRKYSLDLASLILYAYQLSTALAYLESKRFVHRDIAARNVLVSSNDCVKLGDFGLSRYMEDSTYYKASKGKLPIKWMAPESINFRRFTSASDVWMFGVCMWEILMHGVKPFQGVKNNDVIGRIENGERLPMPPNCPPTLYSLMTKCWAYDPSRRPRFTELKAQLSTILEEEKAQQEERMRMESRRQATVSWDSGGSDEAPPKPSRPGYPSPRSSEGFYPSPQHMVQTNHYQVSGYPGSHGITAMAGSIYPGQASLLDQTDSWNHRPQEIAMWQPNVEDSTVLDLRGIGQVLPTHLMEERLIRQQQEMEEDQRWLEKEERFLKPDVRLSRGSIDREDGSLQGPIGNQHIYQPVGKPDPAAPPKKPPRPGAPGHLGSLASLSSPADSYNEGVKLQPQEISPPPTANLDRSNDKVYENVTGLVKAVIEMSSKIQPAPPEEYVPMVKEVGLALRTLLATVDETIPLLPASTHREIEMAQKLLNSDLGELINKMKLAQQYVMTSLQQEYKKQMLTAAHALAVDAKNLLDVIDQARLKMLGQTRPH

Structure (SMILES)	GI50 (MCF7) [nM]	GI50 (A549) [nM]	IC50 [1] [nM]	IC50 [2] [nM]	IC50 [3] [nM]	IC50 (Focal adhesion kinase 1) [nM]	IC50 [4] [nM]	inhibition [5]	inhibition [6]
NC(=S)N1N=C(c2ccc(Cl)c(Cl)c2)CC1c1cccc2ccccc12 (configuration not stated)	33100	180	210	6840					
NC(=S)N1N=C(c2ccc(Br)cc2)CC1c1ccc2ccccc2c1 (configuration not stated)	440	230	350	1210					
Cc1ccc(C2=NN(c3ccccc3)C(c3cccc4ccccc34)C2)cc1 (configuration not stated)	740	190	200	1910					
COc1ccc(C2=NN(c3ccccc3)C(c3ccc4ccccc4c3)C2)cc1 (configuration not stated)	550	160		1450					
COc1ccc(C2=NN(C(N)=S)C(c3cccc4ccccc34)C2)cc1 (configuration not stated)	4180	170	160	4180	55600	13600	4100		
NC(=S)N1N=C(c2ccccc2)CC1c1ccc2ccccc2c1 (configuration not stated)	13800	3210	3010	5690					
Clc1ccc(C2=NN(c3ccccc3)C(c3cccc4ccccc34)C2)cc1Cl (configuration not stated)	810	200	140	1980					
Clc1ccc(C2=NN(c3ccccc3)C(c3ccc4ccccc4c3)C2)cc1 (configuration not stated)	530	160	110	1460					
COc1ccc(C2=NN(C(N)=S)C(c3ccc4ccccc4c3)C2)cc1 (configuration not stated)	2120	460	1040	3280					
NC(=S)N1N=C(c2ccccc2)CC1c1cccc2ccccc12 (configuration not stated)	44500	1440	2230	7240					
Brc1ccc(C2=NN(c3ccccc3)C(c3ccc4ccccc4c3)C2)cc1 (configuration not stated)	480	360	710	1280					
c1ccc(C2=NN(c3ccccc3)C(c3cccc4ccccc34)C2)cc1 (configuration not stated)	3290	1980	2520	3830					
NC(=S)N1N=C(c2ccc(Cl)cc2)CC1c1cccc2ccccc12 (configuration not stated)	11200	380		5460					
Brc1ccc(C2=NN(c3ccccc3)C(c3cccc4ccccc34)C2)cc1 (configuration not stated)	1030	250	490	2320					
C#Cc1cccc(Nc2ncnc3cc(OCCOC)c(OCCOC)cc23)c1 [ERLOTINIB]	80	30							
NC(=S)N1N=C(c2ccc(Cl)cc2)CC1c1ccc2ccccc2c1 (configuration not stated)	3310	260		3870					

Structure (SMILES)	GI50 (MCF7) [nM]	GI50 (A549) [nM]	IC50 [1] [nM]	IC50 [2] [nM]	IC50 [3] [nM]	IC50 (Focal adhesion kinase 1) [nM]	IC50 [4] [nM]	inhibition [5]	inhibition [6]
NC(=S)N1N=C(c2ccc(Cl)c(Cl)c2)CC1c1ccc(O)cc1 (configuration not stated)	27600	33500		6580					
c1ccc(C2=NN(c3ccccc3)C(c3ccc4ccccc4c3)C2)cc1 (configuration not stated)	730	220	240	1890					
Cc1ccc(C2=NN(C(N)=S)C(c3cccc4ccccc34)C2)cc1 (configuration not stated)	29100	1210	2060	6680					
NC(=S)N1N=C(c2ccc(Cl)c(Cl)c2)CC1c1ccc2ccccc2c1 (configuration not stated)	350	310	660	880	51700	9900	3200		
NC(=S)N1N=C(c2ccc(F)cc2)CC1c1cccc2ccccc12 (configuration not stated)	> 50000	> 50000	8250	10600					
NC(=S)N1N=C(c2ccc(F)cc2)CC1c1ccc2ccccc2c1 (configuration not stated)	880	4180	3280	1750					
Fc1ccc(C2=NN(c3ccccc3)C(c3cccc4ccccc34)C2)cc1 (configuration not stated)	2680	490	1070	3590					
NC(=S)N1N=C(c2ccc(Br)cc2)CC1c1cccc2ccccc12 (configuration not stated)	> 50000	49100	5680	9150					
COc1ccc(C2CC(c3ccc(C)c(C)c3)=NN2C(N)=S)cc1 (configuration not stated)	3790	340		2770					
Cc1ccc(C2=NN(c3ccccc3)C(c3ccc4ccccc4c3)C2)cc1 (configuration not stated)	390	130	60	1130	45300	11500	1560		
Cc1ccc(C2=NN(C(N)=S)C(c3ccc4ccccc4c3)C2)cc1 (configuration not stated)	390	270	520	1040	63200	28700	2100		
Fc1ccc(C2=NN(c3ccccc3)C(c3ccc4ccccc4c3)C2)cc1 (configuration not stated)	850	230	300	2010					
Clc1ccc(C2=NN(c3ccccc3)C(c3ccc4ccccc4c3)C2)cc1Cl (configuration not stated)	390	110	50	1020	35900	6200	1830	Active	Active
COc1ccc(C2=NN(c3ccccc3)C(c3cccc4ccccc34)C2)cc1 (configuration not stated)	1710	160	100	3010	40200	10300	3400		
Clc1ccc(C2=NN(c3ccccc3)C(c3cccc4ccccc34)C2)cc1 (configuration not stated)	1820	330	680	3070					
